Results on 1 compound are retold here after ChEMBL document CHEMBL1154352, “Toll-like receptor 7 selective synthetic oligoribonucleotide agonists: synthesis and structure-activity relationship studies” (J Med Chem, 2009).

Active and inactive are the calls of the source. The calls are words filed in the database; no cut-off is given here.

The subject of assay [1] is Mus musculus. In words: Immunomodulatory activity in wild-type C57BL/6 mouse assessed as induction of IL12 release at 10 mg/kg, sc after 2 hrs by ELISA. It is filed as functional, organism-based. Details: dose 10 mg/kg. An outline of the steps: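 Female C57BL/6 wild-type mice, 5–8 weeks old, n=3; compounds given subcutaneously at 10 or 25 mg/kg. Retro-orbital blood at 2 h; serum cytokines by mouse Luminex multiplex or IL-12 ELISA.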
For orientation: ELISA stands for enzyme-linked immunosorbent assay.

Assay [2] has as its system Mus musculus. The experiment in a line: Immunomodulatory activity in TLR9 knockout C57BL/6 mouse assessed as induction of IL12 release at 10 mg/kg, sc after 2 hrs by ELISA. It is filed as functional, organism-based. The arrangement: dose 10 mg/kg. An outline of the steps: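 Male 8-week-old TLR9-/-, TLR7-/- or MyD88-/- mice on C57BL/6 background, n=3; single subcutaneous 10 mg/kg dose. Blood collected 2 h later by retro-orbital bleeding; serum IL-12 by ELISA.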

As for `Nc1ccn([C@@H]2O[C@H](COP(=O)(S)O[C@H]3[C@@H](O)[C@H](n4cnc5c(N)ncnc54)O[C@@H]3CO)[C@@H](OP(=O)(S)OC[C@H]3O[C@@H](n4ccc(=O)[nH]c4=O)[C@H](O)[C@@H]3OP(=O)(S)OC[C@H]3O[C@@H](n4ccc5c(=O)[nH]c(N)nc54)[C@H](O)[C@@H]3OP(=O)(S)OC[C@H]3O[C@@H](n4ccc(N)nc4=O)[C@H](O)[C@@H]3OP(=O)(S)OC[C@H]3O[C@@H](n4ccc5c(=O)[nH]c(N)nc54)[C@H](O)[C@@H]3OP(=O)(S)OC[C@H]3O[C@@H](n4cnc5c(N)ncnc54)[C@H](O)[C@@H]3OP(=O)(S)OC[C@H]3O[C@@H](n4ccc5c(=O)[nH]c(N)nc54)[C@H](O)[C@@H]3OP(=O)(S)OC[C@H]3O[C@@H](n4ccc(N)nc4=O)[C@H](O)[C@@H]3OP(=O)(S)OC[C@H]3O[C@@H](n4ccc(=O)[nH]c4=O)[C@H](O)[C@@H]3OP(=O)(S)OC[C@H]3O[C@@H](n4ccc(=O)[nH]c4=O)[C@H](O)[C@@H]3OP(=O)(S)OCC(O)COP(=O)(S)O[C@H]3[C@@H](O)[C@H](n4ccc(=O)[nH]c4=O)O[C@@H]3COP(=O)(S)O[C@H]3[C@@H](O)[C@H](n4ccc(=O)[nH]c4=O)O[C@@H]3COP(=O)(S)O[C@H]3[C@@H](O)[C@H](n4ccc(N)nc4=O)O[C@@H]3COP(=O)(S)O[C@H]3[C@@H](O)[C@H](n4ccc5c(=O)[nH]c(N)nc54)O[C@@H]3COP(=O)(S)O[C@H]3[C@@H](O)[C@H](n4cnc5c(N)ncnc54)O[C@@H]3COP(=O)(S)O[C@H]3[C@@H](O)[C@H](n4ccc5c(=O)[nH]c(N)nc54)O[C@@H]3COP(=O)(S)O[C@H]3[C@@H](O)[C@H](n4ccc(N)nc4=O)O[C@@H]3COP(=O)(S)O[C@H]3[C@@H](O)[C@H](n4ccc5c(=O)[nH]c(N)nc54)O[C@@H]3COP(=O)(S)O[C@H]3[C@@H](O)[C@H](n4ccc(=O)[nH]c4=O)O[C@@H]3COP(=O)(S)O[C@H]3[C@@H](O)[C@H](n4ccc(N)nc4=O)O[C@@H]3COP(=O)(S)O[C@H]3[C@@H](O)[C@H](n4cnc5c(N)ncnc54)O[C@@H]3CO)[C@H]2O)c(=O)n1` (some centres not stated), the outcome in assay [1] and in assay [2] was Active.
